Measurements as given in ChEMBL document CHEMBL1146542, “Cytotoxic flavone analogues of vitexicarpin, a constituent of the leaves of Vitex negundo” (J Nat Prod, 2003).
Values after ≈ are worked out from the molar mass of the structure shown. Active and inactive are the calls of the source. The rule behind the calls is not given here.

Assays:
[1] = Cytotoxicity against HUVEC; assay type: cell-based; settings: human, read-out: ED50 (the source's name)
Col2 = test: Cytotoxicity against human Col2 cells; assay type: functional; settings: read-out: ED50 (the source's name)
[2] = Cytotoxicity against human telomerase reverse transcriptase expressing RPE1 cells; assay type: cell-based, TERT-RPE1; settings: read-out: ED50 (the source's name)
Lu1 [3] = test: Cytotoxicity against human Lu1 cells; assay type: functional; settings: read-out: ED50 (the source's name)
LNCaP [4] = test: Cytotoxicity against human LNCAP cells; assay type: functional; settings: read-out: ED50 (the source's name)
KB [5] = test: Cytotoxicity against human KB cells; assay type: functional; settings: read-out: ED50 (the source's name)
KB [6] = test: Inhibition of human KB cells propagated in hollow fibers via subcutaneous site of NCr nu/nu mouse at 10 to 40 mg/kg, ip once daily after 7 days of implantation relative to control; assay type: functional; settings: dose mg/kg 10-40
Method in brief: (§1)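 Hollow fiber assay in mice with KB, LNCaP and Lu1 cells, with fibers placed at intraperitoneal and subcutaneous sites. Compound given ip at 10, 20 and 40 mg/kg. Read-out was percent growth inhibition of the cells at each site versus control, and body weight of the mice was monitored.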

Lu1 [7] = test: Inhibition of human Lu1 cells propagated in hollow fibers via subcutaneous site of NCr nu/nu mouse at 10 to 40 mg/kg, ip once daily after 7 days of implantation relative to control; assay type: functional; settings: dose mg/kg 10-40; method in brief: as §1
LNCaP [8] = test: Inhibition of human LNCAP cells propagated in hollow fibers via subcutaneous site of NCr nu/nu mouse at 10 to 40 mg/kg, ip once daily after 7 days of implantation relative to control; assay type: functional; settings: dose mg/kg 10-40; method in brief: as §1
P388 = test: In vivo growth inhibition of mouse P388 cells at 135 mg/kg, ip relative to control; assay type: functional; settings: route intraperitoneal
Method in brief: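 Mouse P-388 leukemia model run under a standard protocol. Compound given intraperitoneally at 135 mg/kg/injection, and activity was expressed as T/C value (%).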

LNCaP [9] = test: Inhibition of human LNCAP cells propagated in hollow fibers via intraperitoneal site of NCr nu/nu mouse at 10 to 40 mg/kg, ip once daily after 7 days of implantation relative to control; assay type: functional; settings: dose mg/kg 10-40; method in brief: as §1
Lu1 [10] = test: Inhibition of human Lu1 cells propagated in hollow fibers via intraperitoneal site of NCr nu/nu mouse at 10 to 40 mg/kg, ip once daily after 7 days of implantation relative to control; assay type: functional, organism-based; method in brief: as §1

Row | SMILES | CC50 [1] [µg/mL] | EC50 (Col2) [µg/mL] | CC50 [2] [µg/mL] | EC50 (Lu1 [3]) [µg/mL] | EC50 (LNCaP [4]) [µg/mL] | EC50 (KB [5]) [µg/mL] | inhibition (INH) (KB [6]) [%] | inhibition (INH) (Lu1 [7]) [%] | inhibition (INH) (LNCaP [8]) [%] | T/C (P388) [%] | inhibition (INH) (LNCaP [9]) [%] | Activity (Lu1 [10])
1 | COc1ccc(-c2oc3cc(OC)c(OC)c(O)c3c(=O)c2OC)cc1OC(=O)c1ccccc1 | 20 (≈ 41.8 µM) | > 20 | 3.6 (≈ 7.52 µM) | 16.5 (≈ 34.5 µM) | > 20 | > 20 | – | – | – | – | – | –
2 | CCCCCC(=O)Oc1cc(-c2oc3cc(OC)c(OC)c(OC(=O)CCCCC)c3c(=O)c2OC)ccc1OC | 11.1 (≈ 19.5 µM) | > 20 | 0.4 (≈ 0.701 µM) | 0.7 (≈ 1.23 µM) | 0.5 (≈ 0.876 µM) | 0.5 (≈ 0.876 µM) | 0 | 0 | 0 | 100 | 0 | inactive
3 | COc1ccc(-c2oc3cc(OC)c(OC)c(OC(C)=O)c3c(=O)c2OC)cc1OC(C)=O | 0.1 (≈ 0.218 µM) | 15.9 (≈ 34.7 µM) | 0.4 (≈ 0.873 µM) | 0.7 (≈ 1.53 µM) | 0.1 (≈ 0.218 µM) | 0.2 (≈ 0.436 µM) | – | – | – | – | – | –
4 | C=CCCC(=O)Oc1cc(-c2oc3cc(OC)c(OC)c(OC(=O)CCC=C)c3c(=O)c2OC)ccc1OC | 5.5 (≈ 10.2 µM) | 15 (≈ 27.9 µM) | 0.6 (≈ 1.11 µM) | 1.4 (≈ 2.6 µM) | 0.7 (≈ 1.3 µM) | 0.6 (≈ 1.11 µM) | – | – | – | – | – | –
5 | CCC(=O)Oc1cc(-c2oc3cc(OC)c(OC)c(OC(=O)CC)c3c(=O)c2OC)ccc1OC | 6.5 (≈ 13.4 µM) | > 20 | 0.5 (≈ 1.03 µM) | 1 (≈ 2.06 µM) | 0.4 (≈ 0.822 µM) | 0.6 (≈ 1.23 µM) | – | – | – | – | – | –
6 | CCCC(=O)Oc1cc(-c2oc3cc(OC)c(OC)c(OC(=O)CCC)c3c(=O)c2OC)ccc1OC | > 20 | 11.7 (≈ 22.7 µM) | 0.6 (≈ 1.17 µM) | 1.7 (≈ 3.3 µM) | 0.8 (≈ 1.55 µM) | 0.5 (≈ 0.972 µM) | – | – | – | – | – | –
7 | COc1ccc(-c2oc3cc(OC)c(OC)c(OC(=O)c4ccccc4)c3c(=O)c2OC)cc1OC(=O)c1ccccc1 | > 20 | > 20 | 4.3 (≈ 7.38 µM) | 6.5 (≈ 11.2 µM) | > 20 | > 20 | – | – | – | – | – | –
8 | COc1ccc(-c2oc3cc(OC)c(OC)c(O)c3c(=O)c2OC)cc1O [CASTICIN] | 0.6 (≈ 1.6 µM) | 12.7 (≈ 33.9 µM) | 0.2 (≈ 0.534 µM) | 0.8 (≈ 2.14 µM) | 0.5 (≈ 1.34 µM) | 0.2 (≈ 0.534 µM) | – | – | – | – | – | –
9 | COc1ccc(-c2oc3cc(OC)c(OC)c(OC)c3c(=O)c2OC)cc1OC [HEXAMETHOXYFLAVONE] | > 20 | > 20 | > 20 | > 20 | > 20 | > 20 | – | – | – | – | – | –
